Assay results: paper PMC5576721 (Biochemistry, 2015)
Entries after “also recorded” stand apart in the source; their conditions may differ.

Key:
6-helix = test: SEC-MALS binding stoichiometry with 6-helix; set-up: species or system HIV-1; details: 5-fold molar excess C34, 200 μg 6-helix, 10 mM Tris-HCl pH 7.6, 150 mM NaCl
core^S [1] = test: SEC-MALS binding stoichiometry with core^S; set-up: species or system HIV-1
core^S [2] = test: Circular dichroism of core^S with and without C34; set-up: species or system HIV-1
core^SP [3] = test: SEC titration of C34-AL647 into core^SP; format: binding, HIV-1
core^SP [4] = test: Circular dichroism of core^SP with and without C34; set-up: species or system HIV-1; details: core^SP 2.5 μM trimer, 5-fold excess C34, buffer A pH 7.6, 20 °C
Procedure, shortened: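 CoreSP (N-HR and C-HR peptides counted as one unit) is used at 2.5 μM trimer, alone or with a 5-fold molar excess of C34, in 10 mM Tris-HCl pH 7.6 with 150 mM NaCl. Spectra are recorded at 20 °C in a 0.1 cm path-length flat cell. α-Helical content is estimated by CDNN.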

core^S [5] = test: ITC with core^S; format: binding, HIV-1; details: C34 0.05–0.1 mM into 5–10 μM core^S, 10 mM Tris-HCl pH 7.6, 150 mM NaCl, 25 °C, iTC200
HIV-1 fusion = details: ref [17] Markosyan et al.; cited from earlier work
core^SP [6] = test: SEC-MALS and SEC displacement of C38 / C38-AL647 from core^SP; format: binding, HIV-1; details: 5-fold molar excess C34, SEC–MALS, confirmed with core^SP-AL647
5-helix [7] = test system: 5-helix
N-Cys core^S = test: DEER EPR of N-Cys core^S with and without C34; set-up: species or system HIV-1; details: 50 μM subunits, 1.2-fold molar excess C34, Q-band, 50 K
5-helix [8] = details: 5-fold molar excess C34, 200 μg 5-helix, 10 mM Tris-HCl pH 7.6, 150 mM NaCl
core^S [9] = test: SEC titration of C34-AL647 into core^S; format: binding, HIV-1; details: fits of 280 and 609+650 nm peak areas
core^S [10] = test: Native-PAGE band shift with core^S; format: binding, HIV-1; details: 10 μM core^S, 30 min, room temperature, 20% homogeneous gel
[11] = molecular target: single-chain five-helix bundle (5-helix) (HIV-1) (UniProt P04578); test: SEC-MALS
[12] = molecular target: single-chain six-helix bundle (6-helix) (HIV-1) (UniProt P04578); test: SEC-MALS
[13] = molecular target: the molecule itself; test: composition gradient–MALS

## Ac-C-HR^628–661-NH2 [C34]
6-helix
  binding to 6-helix (stoichiometry): weak binding of C34 as a 1:1 complex
core^S [1]; 5-fold molar excess C34, 10 mM Tris-HCl pH 7.6, 150 mM NaCl
  binding stoichiometry with core^S: one core^S trimer to two C34 peptides with no dissociation of the core^S trimer; also recorded: binding of two C34 molecules to one core^S trimer
core^S [1]; SEC–MALS and band-shift assays
  evidence for a 1:3 core^S–(C34)3 complex: no evidence of the existence of a 1:3 core^S–(C34)3 complex
core^S [2]; core^S 7 μM trimer, 5-fold molar excess C34, buffer A pH 7.6, 20 °C
  increase in helicity of core^S on C34 binding: ~ 18%
core^S [2]; two C34 bound, two C28 C-HR displaced, 5-fold molar excess C34
  additional residues in helical conformation of core^S trimer: 30 residues
core^SP [3]; core^SP, value in discussion
  equilibrium constant for the exchange reaction of C34 with C38: 0.9
core^SP [3]; fits of 609+650 nm peak areas
  cooperativity of exchange with core^SP: no evidence of any cooperativity
core^SP [4]
  change in helicity of core^SP on C34 binding: no change in helicity
core^S [5]
  heat signature in ITC with core^S: did not yield a heat signature
HIV-1 fusion
  time window of fusion inhibitory activity: can extend from the point at which the prehairpin intermediate of gp41 becomes accessible through the formation of late prebundle intermediates and labile pore formation, but not after irreversible formation of the six-helix bundle
core^SP [6]
  displacement of C38 from core^SP: binding of C34 to core^SP is accompanied by displacement of C38
5-helix [7]; native-PAGE, room temperature
  binding to 5-helix by native-PAGE: binding of C34 is clearly evident
5-helix [7]; positive control
  stoichiometry of binding to 5-helix by native-PAGE: 1:1 stoichiometry of binding
N-Cys core^S
  effect of C34 on DEER dipolar evolution data / P(r) of N-Cys core^S: negligible effect
5-helix [8]
  binding to 5-helix (stoichiometry): binds with a 1:1 stoichiometry
core^S [9]
  cooperativity of binding to core^S: no evidence of any cooperativity
core^S [10]
  binding to core^S by native-PAGE: even at 3:1 and 3:2 core^S:C34 ratios (Figure 4C) a significant amount of complex comprising two C34 molecules bound to one core^S trimer is formed; also recorded: binding of C34 is clearly evident

## C34 peptide (chemically synthesized, Ac-C-HR^628–661-NH2) (from UniProt P04578 628-661)
[11]
  stoichiometry N (C34 per 5-helix): 1
[12]
  stoichiometry N (C34 per 6-helix): 1

B1: core^S (N34^546–579-(L6)-C28^628–655), homotrimeric six-helix bundle of gp41 (domain or fragment)
chain: SGIVQQQNNLLRAIEAQQHLLQLTVWGIKQLQARSGGRGGWMEWDREINNYTSLIHSLIEESQNQQEK
[13]
  Kd: < 250 nM
